Active and inactive are the calls of the source. Unless noted, no stated cut-off is given here; in the data, active means inhibition above about 30%; inactive means the rest.
Tests used:
[1] = reducers of endogenous Her2 protein level, primary screen, SKBR3 breast tumor cells, AlphaScreen, ATP viability (AID 461;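 active means Her2 level under about 52% in both replicate screens, with viability over 70% of control, limit read from the data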;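 on Her2 level: lower value means less Her2 protein in the cells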;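 on viability: percent of carrier control wells set as 100% viability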); settings: 18-24 h, measured here: SKBR3 viability, ATP luminescence, at 10 µM
[2] = target: Receptor tyrosine-protein kinase erbB-2 (Homo sapiens) (UniProt P04626); experiment: as above; settings: 18-24 h, at 10 µM, stronger effect = lower value
Receptor tyrosine-protein kinase erbB-2 (Homo sapiens), sequence (P04626 whole entry, looked up): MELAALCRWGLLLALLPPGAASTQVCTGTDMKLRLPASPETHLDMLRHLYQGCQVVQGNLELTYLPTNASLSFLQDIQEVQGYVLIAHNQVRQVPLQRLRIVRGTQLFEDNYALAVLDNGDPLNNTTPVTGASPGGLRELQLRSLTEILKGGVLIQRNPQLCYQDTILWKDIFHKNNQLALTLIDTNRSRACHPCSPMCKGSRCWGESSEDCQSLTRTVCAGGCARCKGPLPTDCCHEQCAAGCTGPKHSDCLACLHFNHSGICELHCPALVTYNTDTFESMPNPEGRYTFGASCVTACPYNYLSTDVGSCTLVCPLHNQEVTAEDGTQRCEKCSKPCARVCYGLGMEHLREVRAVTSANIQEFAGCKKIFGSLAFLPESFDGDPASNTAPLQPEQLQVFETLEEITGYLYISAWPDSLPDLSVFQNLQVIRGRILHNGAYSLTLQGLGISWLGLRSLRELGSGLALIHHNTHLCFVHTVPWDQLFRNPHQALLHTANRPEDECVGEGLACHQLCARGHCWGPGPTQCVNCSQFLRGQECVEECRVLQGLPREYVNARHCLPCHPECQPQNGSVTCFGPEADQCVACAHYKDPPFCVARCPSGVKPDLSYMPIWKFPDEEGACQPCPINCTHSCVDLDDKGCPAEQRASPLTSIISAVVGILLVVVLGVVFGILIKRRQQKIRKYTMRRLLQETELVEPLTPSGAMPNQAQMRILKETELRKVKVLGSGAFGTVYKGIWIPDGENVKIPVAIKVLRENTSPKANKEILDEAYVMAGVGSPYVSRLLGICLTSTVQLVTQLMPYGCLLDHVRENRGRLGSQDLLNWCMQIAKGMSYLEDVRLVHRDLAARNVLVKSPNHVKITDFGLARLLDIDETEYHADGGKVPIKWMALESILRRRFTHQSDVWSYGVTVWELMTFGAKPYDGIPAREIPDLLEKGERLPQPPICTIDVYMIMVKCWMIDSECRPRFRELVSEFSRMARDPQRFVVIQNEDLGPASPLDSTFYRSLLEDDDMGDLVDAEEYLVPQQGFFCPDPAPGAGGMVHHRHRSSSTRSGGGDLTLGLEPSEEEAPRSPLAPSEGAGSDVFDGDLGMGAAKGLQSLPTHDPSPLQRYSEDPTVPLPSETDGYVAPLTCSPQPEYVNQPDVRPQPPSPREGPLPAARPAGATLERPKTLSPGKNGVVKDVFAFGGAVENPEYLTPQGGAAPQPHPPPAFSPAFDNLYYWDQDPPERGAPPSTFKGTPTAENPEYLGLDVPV

[3] = SK-BR-3 cell growth inhibitors, pilot screen, 24 h, human (AID 572;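 active means viability at or below 10% of carrier control in both of two separate runs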;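 further: compound exposure lasted between 18 and 24 h rather than exactly 24 h; 100% = carrier-treated control wells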); settings: SK-BR-3 viability, CellTiter-Glo luminescence, at 10 µM, stronger effect = lower value
[4] = HUVEC growth inhibition – cell-based, human, primary screen (AID 575;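 active means viability at or below 30% in both replicate assays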;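 further: 100% = median of untreated cell wells with 0.1% DMSO on each plate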); settings: HUVEC proliferation, CellTiter-Glo luminescence, 72 h; at 10 µM; stronger effect = lower value
In short: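 System – primary HUVEC, no more than 12 passages · Medium – Low-serum (2% FBS) EBM, supplemented · Times – 72 h exposure, 37 °C, 5% CO2, 30 min RT equilibration · Measured by – luminescent ATP assay · Read-out – % viability relative to median vehicle-well signal on each plate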

[5] = growth inhibitors of H69AR lung tumor, primary screen, human, duplicate replicates (AID 580;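 active means viability at or under a set limit in both replicates, limit being median viability minus 3 SD, cut at about 48% in these data, passing the limit was not always enough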;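 further: 100% = mean luminescence of untreated wells and 0% = no signal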); settings: H69AR lung tumor cells viability, ATP luminescence, 72 h; at 10 µM; stronger effect = lower value
[6] = reversal of MRP1-mediated doxorubicin resistance, pilot screen, H69AR cells, doxorubicin co-treatment (AID 601;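 active means viability loss from added drug above about 55%, and viability with drug at most 40%, in both replicates, limit read from the data, passing the limit was not always enough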); settings: CellTiter-Glo, 72 h, at 10 µM; for differential viability (reversal): stronger effect = higher value
[7] = 384-well plate pilot, post-Golgi transport modulator project, inhibition of yeast transport mutant growth (AID 636; in the data active means inhibition above about 31%); settings: absorbance 615 nm, about 18 h, stronger effect = higher value
[8] = growth suppression of yeast trafficking mutant, preliminary HTS, modulators of trafficking downstream of Golgi apparatus project, 1536-format plate, OD 615 nm (AID 637); settings: yeast transport mutant growth, absorbance 615 nm, 18 h; stronger effect = higher value
[9] = H69AR cells + 2 uM doxorubicin, measured here: viability with 2 uM doxorubicin, stronger effect = lower value
[10] = H69AR cells, compound alone cytotoxicity

| Structure (SMILES) | viability [1] | Her2 level [2] | viability [3] | viability [4] | viability [5] | differential viability (reversal) ([6]; H69AR cells + 2 uM doxorubicin) | viability [6, 9] | viability [6, 10] | inhibition [7] | inhibition [8] |
| --- | --- | --- | --- | --- | --- | --- | --- | --- | --- | --- |
| Cc1ccccc1NC(=O)C1Cc2ccccc2C(=O)O1 (stereo not given) | 134% | 112% (inactive) | 134% (inactive) | 116% (inactive) | 98.7% (inactive) | 7.54% (inactive) | 91.2% | 98.7% | -4.93% (inactive) | 3.23% (inactive) |
| Cc1ccc2[nH]c3c(N4CCOCC4)ncnc3c2c1 | 116% | 95% (inactive) | 116% (inactive) | 76.3% (inactive) | 85.5% (inactive) | -15.7% (inactive) | 101% | 85.5% | -3.68% (inactive) | 8.2% (inactive) |
| O=C(C1CCC1)N1CCc2cc(S(=O)(=O)N3CCc4ccccc4C3)ccc21 | 88% | 97% (inactive) | 88% (inactive) | 72.1% (inactive) | 89% (inactive) | -5.04% (inactive) | 94% | 89% | -5.47% (inactive) | -7.54% (inactive) |
| CCN1C(=O)/C(=C2\C=Cc3ccccc3N2CC)OC1=S | 95.5% | 100% (inactive) | 95.5% (inactive) | 85.9% (inactive) | 72% (inactive) | 7.3% (inactive) | 64.7% | 72% | -4.23% (inactive) | 2.33% (inactive) |
| Cc1ccc(S(=O)(=O)N2CCOCC2)cc1C(=O)OCC(=O)N1CCc2ccccc2C1 | 82.5% | 87.5% (inactive) | 82.5% (inactive) | 99.9% (inactive) | 87.9% (inactive) | -7.28% (inactive) | 95.2% | 87.9% | -4% (inactive) | 2.95% (inactive) |
| Nc1ncnc2nc(SCCN3CCCCC3)[nH]c12 | 119% | 88% (inactive) | 119% (inactive) | 102% (inactive) | 100% (inactive) | 3.13% (inactive) | 97.3% | 100% | 3.29% (inactive) | -5.32% (inactive) |
| CCOc1ccc(-c2nnn(CC(=O)N3CCN(c4ccc(F)cc4)CC3)n2)cc1OCC | 111% | 102% (inactive) | 111% (inactive) | 76% (inactive) | 81.9% (inactive) | -10.1% (inactive) | 92% | 81.9% | -2.93% (inactive) | -0.33% (inactive) |
| Nn1c(SCC(=O)Nc2ccc3c(c2)OCO3)nnc1C1CC1 | 102% | 78.5% (inactive) | 102% (inactive) | 105% (inactive) | 94.2% (inactive) | 2% (inactive) | 92.2% | 94.2% | -5.41% (inactive) | 8.25% (inactive) |
| CC(=O)NC(Cc1cc(C)ccc1C)C(=O)N1CCN(C(=O)Nc2ccc(C(C)=O)cc2)CC1 (stereo not given) | 102% | 101% (inactive) | 102% (inactive) | 109% (inactive) | 88.7% (inactive) | -5.32% (inactive) | 94% | 88.7% | -4.62% (inactive) | -11.3% (inactive) |
| C=CCN1C(=O)/C(=C2\SC(N3CCOCC3)=NC2=O)c2cc(Br)ccc21 | 82.5% | 84.5% (inactive) | 82.5% (inactive) | 86.1% (inactive) | 83.1% (inactive) | -4.46% (inactive) | 87.5% | 83.1% | -1.32% (inactive) | -2.55% (inactive) |
| CCN(CC)S(=O)(=O)c1ccc(NC2c3ccccc3C(=O)N2CCN2CCOCC2)cc1 (stereo not given) | 101% | 105% (inactive) | 101% (inactive) | 85.2% (inactive) | 87% (inactive) | 10.8% (inactive) | 76.2% | 87% | -1.54% (inactive) | -0.83% (inactive) |
| O=C(CSC1=NC(=O)C(Cc2ccccc2)C(=O)N1)NC1CCCCC1 (stereo not given) | 100% | 118% (inactive) | 100% (inactive) | 87.8% (inactive) | 91.7% (inactive) | 8.56% (inactive) | 83.2% | 91.7% | -0.53% (inactive) | 23.1% (inactive) |
| Cc1ccccc1-n1c(=O)cc(N2CCN(C(=O)c3ccco3)CC2)[nH]c1=O | 86% | 100% (inactive) | 86% (inactive) | 100% (inactive) | 98.3% (inactive) | 9.79% (inactive) | 88.5% | 98.3% | 0.77% (inactive) | 0.17% (inactive) |
| CCOC(=O)CSC1=C(C#N)C(=O)NC2(CCCCC2)S1 | 108% | 106% (inactive) | 108% (inactive) | 100% (inactive) | 108% (inactive) | 12.1% (inactive) | 95.9% | 108% | -6.16% (inactive) | -5.24% (inactive) |
| CCCOC(=O)C1[C@H]2C(=O)N(CCCOC)C[C@]23C=C[C@H]1O3 (stereo not given in full) | 92.5% | 85% (inactive) | 92.5% (inactive) | 98.5% (inactive) | 98.3% (inactive) | -1.98% (inactive) | 100% | 98.3% | -5.06% (inactive) | -3.17% (inactive) |
| CCCn1c(SCC(=O)N2CCCc3ccccc32)nnc1-c1ccccn1 | 84.5% | 102% (inactive) | 84.5% (inactive) | 103% (inactive) | 95.1% (inactive) | 1.95% (inactive) | 93.2% | 95.1% | -4.67% (inactive) | 5.16% (inactive) |

| Structure (SMILES) | viability [1] | Her2 level [2] | viability [3] | viability [4] | viability [5] | differential viability (reversal) ([6]; H69AR cells + 2 uM doxorubicin) | viability [6, 9] | viability [6, 10] | inhibition [7] | inhibition [8] |
| --- | --- | --- | --- | --- | --- | --- | --- | --- | --- | --- |
| CCOC(=O)CC1(CC(=O)OCC)NC(=O)c2c(C)sc(C(=O)OCC)c2N1 | 92% | 93% (inactive) | 92% (inactive) | 71.4% (inactive) | 101% (inactive) | 5.26% (inactive) | 95.3% | 101% | -1.05% (inactive) | 6.39% (inactive) |
| COc1ccc(N2CCN(CCCNC(=O)C3(S(=O)(=O)c4ccc(Cl)cc4)CC3)CC2)cc1 | 87.5% | 96.5% (inactive) | 87.5% (inactive) | 87.2% (inactive) | 83.1% (inactive) | -13.1% (inactive) | 96.1% | 83.1% | -0.65% (inactive) | -2.54% (inactive) |
| CN(C(=O)c1ccccn1)c1nnc(-c2ccncc2)s1 | 118% | 92.5% (inactive) | 118% (inactive) | 101% (inactive) | 108% (inactive) | 15.6% (inactive) | 92.8% | 108% | -3.65% (inactive) | -5% (inactive) |
| CC1CCC2C(C1)c1sc(=O)[nH]c1SC2(C)C (stereo not given) | 85% | 111% (inactive) | 85% (inactive) | 60.5% (inactive) | 106% (inactive) | 2.79% (inactive) | 103% | 106% | 0.9% (inactive) | 13.2% (inactive) |
| O=c1[nH]c2sc3c(c2c2nncn12)CCCC3 | 136% | 114% (inactive) | 136% (inactive) | 76.4% (inactive) | 100% (inactive) | 7.53% (inactive) | 92.7% | 100% | -6.16% (inactive) | 2.54% (inactive) |
| COCCn1c(C)cc(C(=O)CSc2nc3ccccc3c(=O)[nH]2)c1C | 88.5% | 67% (inactive) | 88.5% (inactive) | 64.6% (inactive) | 80.9% (inactive) | -8.01% (inactive) | 88.9% | 80.9% | -5.47% (inactive) | -3.61% (inactive) |
| c1ccc(-n2ncc3c(N4CCCCC4)ncnc32)cc1 | 105% | 90.5% (inactive) | 105% (inactive) | 59.4% (inactive) | 70% (inactive) | 4.94% (inactive) | 65.1% | 70% | -3.6% (inactive) | -4.17% (inactive) |
| FC(F)(F)c1cc(-c2ccco2)nc(N2CCOCC2)n1 | 86% | 80.5% (inactive) | 86% (inactive) | 69.1% (inactive) | 92.4% (inactive) | 18.6% (inactive) | 73.8% | 92.4% | -6.93% (inactive) | 7.21% (inactive) |
| CC(NC(=O)c1ccc(F)cc1)C(c1cccs1)N1CCN(C)CC1 (stereo not given) | 90.5% | 86.5% (inactive) | 90.5% (inactive) | 98% (inactive) | 91.9% (inactive) | 0.16% (inactive) | 91.7% | 91.9% | -6% (inactive) | 3.44% (inactive) |
| CCc1ccccc1-n1c(SCC(=O)N2CCCC2)nnc1-c1ccccn1 | 106% | 99.5% (inactive) | 106% (inactive) | 123% (inactive) | 95.3% (inactive) | 1.95% (inactive) | 93.3% | 95.3% | 1.92% (inactive) | -6.03% (inactive) |
| CCOC(=O)CC1=C(C(=O)OCC)C(c2ccc(C)o2)C(C#N)=C(N)O1 (stereo not given) | 95% | 104% (inactive) | 95% (inactive) | 107% (inactive) | 85.6% (inactive) | 8.26% (inactive) | 77.3% | 85.6% | 0.65% (inactive) | -9.05% (inactive) |
| CCCCn1c(SCC(=O)Nc2cc(C)on2)nnc1-c1cccnc1 | 96.5% | 111% (inactive) | 96.5% (inactive) | 87.8% (inactive) | 104% (inactive) | -2.12% (inactive) | 106% | 104% | -0.67% (inactive) | 11% (inactive) |
| CCC(=O)Nc1ccc(Cl)c(NC(=O)C(C)C)c1 | 97% | 80% (inactive) | 97% (inactive) | 87.9% (inactive) | 111% (inactive) | 7.54% (inactive) | 103% | 111% | -7.97% (inactive) | 6.07% (inactive) |
| O=C(Cn1ccc2ccccc2c1=O)Nc1ccc2c(c1)OCO2 | 104% | 95.5% (inactive) | 104% (inactive) | 95.7% (inactive) | 107% (inactive) | 14.8% (inactive) | 92.2% | 107% | 1.49% (inactive) | -3.17% (inactive) |
| N#Cc1c(N)n(CCNC(=O)c2cccs2)c2nc3ccccc3nc12 | 82.5% | 84.5% (inactive) | 82.5% (inactive) | 97.9% (inactive) | 90.9% (inactive) | -7.67% (inactive) | 98.5% | 90.9% | -5.6% (inactive) | -0.16% (inactive) |

— PubChem BioAssay
